{
  "source": "ChEMBL document CHEMBL4811241",
  "about": "“Revisiting Pyrazolo[3,4-d]pyrimidine Nucleosides as Anti-Trypanosoma cruzi and Antileishmanial Agents” (J Med Chem, 2021)",
  "key": {"[1]": {"test": "Cytotoxicity against human MRC-5 SV2 cells assessed as reduction in cell growth measured after 3 days by resazurin dye based fluorometric analysis", "settings": "time 3 day"}, "[2]": {"system": "Leishmania infantum", "test": "Antileishmanial activity against amastigote form of Leishmania infantum MHOM/MA(BE)/67 infected in Swiss mouse peritoneal macrophages assessed as reduction in parasite growth treated at 2 hrs post-infection and measured after 5 days by Giemsa staining based microscopic analysis", "format": "functional, organism-based", "settings": "MHOM/MA(BE)/67, Peritoneal macrophage", "how_it_was_run": "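Swiss mouse peritoneal macrophages, harvested after 2-day potato-starch stimulation, infected 48 h after plating; compounds added 2 h post-infection.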"}, "[3]": {"test": "Cytotoxicity against Swiss mouse peritoneal macrophages assessed as cell detachment, lysis and granulation measured after 5 days by microscopic analysis", "format": "cell-based, Peritoneal macrophage", "settings": "time 5 day", "how_it_was_run": "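Scored within the Leishmania macrophage assay over 5 days: detachment, lysis and granulation judged semi-quantitatively by microscopy across at least 500 cells. CC50 derived from % reduction in normal cells versus untreated wells.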"}, "[4]": {"system": "CYP450", "test": "Metabolic stability of the compound in mouse liver microsomes S9 fraction assessed as CYP450-mediated metabolism by measuring parent compound remaining at 5 uM measured after 15 mins in presence of NADPH by UPLC-MS analysis", "format": "ADME, subcellular", "settings": "read-out: Stabilty", "how_it_was_run": "(§1)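 Compound at 5 μM with 0.5 mg/mL male mouse or pooled human liver microsomes in potassium phosphate buffer; reaction started with 1 mM NADPH. Samples taken at 0, 15, 30 and 60 min and quenched in cold acetonitrile with internal standard. Parent remaining quantified by UPLC-MS/MS in MRM mode and given as % of the 0 min value.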"}, "[5]": {"biological_target": "CYP450 (Homo sapiens, UniProt P04798+P05177+P05181+P08684+P10632+P10635+P11509+P11712+P13584+P20813+P20815+P20853+P24462+P24903+P33260+P33261+P51589+P78329+P98187+Q02928+Q08477+Q16678+Q16696+Q5TCH4+Q6VVX0+Q7Z449+Q8TAV3+Q96SQ9+Q9HB55)", "test": "Metabolic stability of the compound in human liver microsomes S9 fraction assessed as CYP450-mediated metabolism by measuring parent compound remaining at 5 uM measured after 30 mins in presence of NADPH by UPLC-MS analysis", "format": "ADME, subcellular", "settings": "read-out: Stabilty", "how_it_was_run": "as §1"}, "[6]": {"system": "UGT", "test": "Metabolic stability of the compound in mouse liver microsomes S9 fraction assessed as UGT-mediated metabolism by measuring parent compound remaining at 5 uM measured after 15 mins in presence of UDPGA by UPLC-MS analysis", "format": "ADME, subcellular", "settings": "read-out: Stabilty", "how_it_was_run": "(§2)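 Compound at 5 μM with 0.5 mg/mL male mouse or pooled human liver microsomes; reaction started with 2 mM UDPGA. Sampled at 0, 15, 30 and 60 min and quenched in cold acetonitrile with internal standard. Parent remaining measured by UPLC-MS/MS (MRM) as % of the 0 min value.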"}, "[7]": {"system": "UGT", "test": "Metabolic stability of the compound in mouse liver microsomes S9 fraction assessed as UGT-mediated metabolism by measuring parent compound remaining at 5 uM measured after 30 mins in presence of UDPGA by UPLC-MS analysis", "format": "ADME, subcellular", "settings": "read-out: Stabilty", "how_it_was_run": "as §2"}, "[8]": {"biological_target": "UGT (Homo sapiens, UniProt O60656+O75310+O75795+P06133+P0DTE4+P0DTE5+P16662+P19224+P22309+P22310+P35503+P35504+P36537+P54855+Q6UWM9+Q9BY64+Q9HAW7+Q9HAW8+Q9HAW9)", "test": "Metabolic stability of the compound in human liver microsomes S9 fraction assessed as UGT-mediated metabolism by measuring parent compound remaining at 5 uM measured after 30 mins in presence of UDPGA by UPLC-MS analysis", "format": "ADME, subcellular", "settings": "read-out: Stabilty", "how_it_was_run": "as §2"}, "[9]": {"system": "Trypanosoma cruzi", "test": "Antitrypanosomal activity against Trypanosoma cruzi strain Y bloodstream trypomastigotes infected in Swiss Webster mouse assessed as reduction in parasitemia at 0.25 to 2.5 mg/kg, po bid for 5 days treatment started at 6 days post-infection by light microscopic analysis", "format": "functional", "settings": "dose 0.25-2.5 mg/kg, time 5 day", "how_it_was_run": "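Male Swiss Webster mice, 18–20 g, six per group; only mice with detectable parasitemia treated. Oral gavage for 5 consecutive days (6–10 dpi); test compound given b.i.d. in 10% Tween 80, benznidazole once daily, formulations freshly prepared. Parasitemia counted by light microscopy in 5 μL blood; mortality checked daily to 34 dpi.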"}, "[10]": {"test": "Toxicity in Swiss webster mouse infected with Trypanosoma cruzi Y trypomastigotes assessed as animal survival at 2.5 to 25 mg/kg, po bid for 5 days treatment started at 6 days post-infection and measured at 34 days post-infection", "format": "organism-based", "settings": "in vivo, dose 2.5-25 mg/kg, time 29 day", "how_it_was_run": "(§3)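 Male Swiss Webster mice (18−20 g, 4−5 weeks) were infected i.p. with 10⁴ Y-strain bloodstream trypomastigotes from a donor mouse. Only mice with detectable parasitemia were treated, in groups of six. Oral gavage was given on days 6–10 post-infection, b.i.d. or q.d. as listed, in 10% Tween 80 vehicle, freshly prepared. Infected vehicle controls were included. Mortality was checked daily to 34 dpi as cumulative percentage.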"}, "[11]": {"test": "Toxicity in Swiss webster mouse infected with Trypanosoma cruzi Y trypomastigotes assessed as animal survival at 0.25 mg/kg, po bid for 5 days treatment started at 6 days post-infection and measured at 34 days post-infection", "format": "organism-based", "settings": "in vivo, 696 h, time 29 day", "how_it_was_run": "as §3"}, "[12]": {"test": "Cytotoxicity against Swiss Webster mouse 3D cardiomyocytes assessed as reduction in cell viability measured after 48 hrs by PrestoBlue assay", "format": "tissue-based, Cardiac Muscle Cell", "how_it_was_run": "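Mouse embryo heart cells as monolayer (2D) or 3D aggregates (25 × 10³ cells/well on 1% agarose). Uninfected cultures exposed 48 h to rising concentrations. Morphology checked by light microscopy; viability read by PrestoBlue; CC₅₀ determined.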"}, "[13]": {"system": "Trypanosoma cruzi", "test": "Antitrypanosomal activity against nifurtimox-sensitive Trypanosoma cruzi Tulahuen CL2 infected in Swiss mouse peritoneal macrophages assessed as inhibition of parasite growth measured after 7 days in presence of ABC transporter inhibitor, cyclosporine A by spectrophotometric analysis", "format": "functional, organism-based", "settings": "Tulahuen CL2, Peritoneal macrophage, 168 h", "how_it_was_run": "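Macrophage-hosted 7-day assay read with CPRG at 540 nm, with compound given together with an ABC transporter inhibitor: cyclosporine A 2 μM, probenecid 700 μM or verapamil 8 μM. IC50 from % reduction versus infected controls.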"}},
  "data": [
    {"molecule": "Nc1ncnc2c1c(-c1ccc(Cl)cc1)nn2[C@@H]1O[C@H](CO)[C@@H](O)[C@H]1O", "values": [
      {"measurement": "CC50 at 72 h", "setting": "[1]", "value": "> 64", "unit": "µM"},
      {"measurement": "IC50", "setting": "[2]", "value": "> 64", "unit": "µM"},
      {"measurement": "CC50 at 120 h", "setting": "[3]", "value": "> 64", "unit": "µM"},
      {"measurement": "remaining at 0.25 h, 5 µM", "setting": "[4]", "value": 103, "unit": "%"},
      {"measurement": "remaining at 0.5 h, 5 µM", "setting": "[5]", "value": 101, "unit": "%"},
      {"measurement": "remaining at 0.25 h, 5 µM", "setting": "[6]", "value": 103, "unit": "%"},
      {"measurement": "remaining at 0.5 h, 5 µM", "setting": "[7]", "value": 115, "unit": "%"},
      {"measurement": "remaining at 0.5 h, 5 µM", "setting": "[8]", "value": 106, "unit": "%"},
      {"measurement": "inhibition (INH)", "setting": "[9]", "value": 43, "unit": "%"},
      {"measurement": "survival at 696 h", "setting": "[10]", "value": 83, "unit": "%"},
      {"measurement": "Activity", "setting": "[11]", "value": "Toxic"},
      {"measurement": "CC50 at 48 h", "setting": "[12]", "value": 200, "unit": "µM"},
      {"measurement": "IC50", "setting": "[13]", "value": "> 64", "unit": "µM"}
    ]}
  ]
}
